# Published values collected from several papers.
# Protocols differ between the studies behind these lines.
# MTNR1A: Melatonin receptor type 1A (MTNR1A, Homo sapiens, UniProt P48039)
# Trypanothione synthetase: Trypanothione synthetase (Trypanosoma cruzi, UniProt Q9GT49)
# BRWD3: BRWD3 (Homo sapiens, UniProt Q6RI45)
# BMP2K: BMP-2-inducible protein kinase (BMP2K, Homo sapiens, UniProt Q9NSY1)
# Grm1: Metabotropic glutamate receptor 1 (Grm1, Rattus norvegicus, UniProt P23385)
# murC: UDP-N-acetylmuramate--L-alanine ligase (murC, Escherichia coli K-12, UniProt P17952)
# HTR2C: 5-hydroxytryptamine receptor 2C (HTR2C, Homo sapiens, UniProt P28335)
SMILES,target,test,system,conditions,quantity,value
COc1ccc2[nH]cc(CCNC(C)=O)c2c1I,MTNR1A,"β-arrestin recruitment, agonist",CHO-K1,90 min,Emax,91%
Nc1ncnc2occ(-c3ccc(NC(=O)Nc4cc(C(F)(F)F)ccc4F)cc3)c12,"Receptor-type tyrosine-protein kinase FLT3 (FLT3, Homo sapiens, UniProt P36888, N841I)","cell-free assay, inhibitor",,20 µM,remaining signal,0.75%
CNC(=O)CN1C(=O)Cc2c([nH]c3ccc(Br)cc23)-c2ccc(Cl)cc21,Trypanothione synthetase,"enzyme activity, inhibitor, absorbance",,30 µM,inhibition,22.8%
COc1cc2c(CCNC(C)=O)c[nH]c2cc1I,MTNR1A,"cAMP, agonist, TR-FRET",CHO-K1,20 min,Emax,98%
Cc1cc2c(cc1N1C(=O)c3cccc4c(Cl)ccc(c34)C1=O)n(C)c(=O)n2C,BRWD3,"thermal stability, DSF",,10 µM,ΔTm,-0.5 °C
Cc1nn(CC(F)(F)F)cc1Nc1ncc(Br)c(NCCCNC(=O)C2CCC2)n1,BMP2K,"enzyme activity, inhibitor, radiometric",,1 µM,remaining activity,19%
COc1cc2c(CCNC(C)=O)c(I)[nH]c2cc1[N+](=O)[O-],MTNR1A,"GTPγS binding, agonist, radiometric",,cell membranes,Emax,72%
Cc1nn(CC(F)(F)F)cc1Nc1ncc(C2CC2)c(NCCCNC(=O)C2CCC2)n1,BMP2K,"enzyme activity, inhibitor, radiometric",,1 µM,remaining activity,73%
CCN(Cc1ccccc1C(F)(F)F)C(=O)C1CCN(S(=O)(=O)c2ccc3[nH]ncc3c2)CC1,"B2 bradykinin receptor (BDKRB2, Homo sapiens, UniProt P30411)","ligand displacement, radioligand",,10 µM,inhibition,11%
O=C(Nc1ccc(N2C(=O)c3ccccc3C2=O)c(Cl)c1)c1ncccc1O,Grm1,"calcium signal, positive allosteric modulator",T-REx-293,,Emax,105%
O=C(Cc1ccc2c(c1)OCO2)Oc1ccccc1C=NNS(=O)(=O)c1ccc2ccccc2c1,murC,"enzyme activity, inhibitor, absorbance",,100 µM,remaining activity,57%
NCCCCNC(=O)CN1C(=O)Cc2c([nH]c3ccc(Br)cc23)-c2ccc(Cl)cc21,Trypanothione synthetase,"enzyme activity, inhibitor, absorbance",,30 µM,inhibition,6.7%
Cc1cccnc1C(=O)Nc1ccc(N2C(=O)c3ccccc3C2=O)c(Cl)c1,Grm1,"calcium signal, positive allosteric modulator",T-REx-293,,Emax,109%
NS(=O)(=O)c1ccc(CNc2nc(Nc3cccc(NC(=O)N4CCCC4)c3)ncc2C2CC2)cc1,BMP2K,"enzyme activity, inhibitor, radiometric",,1 µM,remaining activity,64%
O=C(CN1C(=O)Cc2c([nH]c3ccc(Br)cc23)-c2ccc(Cl)cc21)NC1=NCCS1,Trypanothione synthetase,"enzyme activity, inhibitor, absorbance",,30 µM,inhibition,16%
COc1cc(I)c2[nH]cc(CCNC(C)=O)c2c1,MTNR1A,"β-arrestin recruitment, agonist",CHO-K1,90 min,Emax,95%
O=C(c1ccc(Cl)cc1)N(Cc1ccccc1)C1CCCCC1,HTR2C,"ligand displacement, radioligand",,10 µM,inhibition,-5.5%
NNC(=O)CN1C(=O)Cc2c([nH]c3ccc(Br)cc23)-c2ccc(Cl)cc21,Trypanothione synthetase,"enzyme activity, inhibitor, absorbance",,30 µM,inhibition,10.1%
CCCOc1ccc(OC)c(F)c1C(=O)c1ccc(C(=O)N[C@@H]2CNC[C@H]2NC(=O)c2ccc3[nH]ncc3c2)cc1,"Rho-associated protein kinase 2 (ROCK2, Homo sapiens, UniProt O75116)","enzyme activity, inhibitor",,10 µM,remaining activity,3%
COc1ccc2ncn(CCNC(C)=O)c2c1,MTNR1A,"β-arrestin recruitment, agonist",CHO-K1,90 min,Emax,92%
O=C(Nc1cccc(Nc2ncc(Br)c(NCCc3cnc[nH]3)n2)c1)N1CCCC1,BMP2K,"enzyme activity, inhibitor, radiometric",,1 µM,remaining activity,2%
O=C(O)C(=O)Cc1ccccc1,"Macrophage migration inhibitory factor (MIF, Homo sapiens, UniProt P14174)","enzyme activity, substrate",,,Km,760 µM
O=[N+]([O-])c1cccc(COc2ccccc2C=NNS(=O)(=O)c2ccc3ccccc3c2)c1,murC,"enzyme activity, inhibitor, absorbance",,50 µM,remaining activity,65%
CCc1ccc2scc(CCNC(C)=O)c2c1,MTNR1A,"β-arrestin recruitment, agonist",CHO-K1,90 min,Emax,75%
Cc1ccc(C(=O)Nc2ccc(CN3CCN(C)CC3)c(C(F)(F)F)c2)cc1C#Cc1cnc2cccnn12,"Ephrin type-B receptor 6 (EPHB6, Homo sapiens, UniProt O15197)",cell-free assay,,23.5 nM,remaining signal,85%
FC(F)(F)Oc1cccc(-c2cnc3ccc(-c4ccncc4)nn23)c1,"Serine/threonine-protein kinase SIK3 (SIK3, Homo sapiens, UniProt Q9Y2K2)","enzyme activity, inhibitor, radiometric",,1 µM,activity vs control,93%
O=C(Nc1ccc(C=NNS(=O)(=O)c2ccc3ccccc3c2)cc1)c1ccccc1Br,murC,"enzyme activity, inhibitor, absorbance",,100 µM,remaining activity,41%
O=C(NCCCNc1nc(Nc2cccc(CN3CCOCC3)c2)ncc1C1CC1)C1CCC1,BMP2K,"enzyme activity, inhibitor, radiometric",,1 µM,remaining activity,3%
N#Cc1ccc(COc2ccccc2C=NNS(=O)(=O)Cc2ccccc2)cc1,murC,"enzyme activity, inhibitor, absorbance",,100 µM,remaining activity,100%
Cc1cnc(Nc2ccc(OCCN3CCCC3)cc2)nc1Nc1cccc(S(=O)(=O)NC(C)(C)C)c1,BRWD3,"thermal stability, DSF",,10 µM,ΔTm,0.58 °C
Cc1nn(CC(F)(F)F)cc1Nc1ncc(C2CC2)c(NCCc2c[nH]cn2)n1,BMP2K,"enzyme activity, inhibitor, radiometric",,1 µM,remaining activity,96%
O=C(c1ccc(F)cc1)N(Cc1ccccc1)C1CCCCC1,"Substance-P receptor (TACR1, Homo sapiens, UniProt P25103)",cell-free assay,,10 µM,inhibition,20%
C[S+]([O-])c1ccc(-c2nc(-c3ccncc3)c(-c3ccc(F)cc3)[nH]2)cc1 (stereo not shown),BRWD3,"thermal stability, DSF",,10 µM,ΔTm,0.55 °C
COc1ccc2c(c1)C(CNC(N)=O)Cc1ccccc1C2 (stereo not shown),MTNR1A,"GTPγS binding, agonist, radiometric",,cell membranes,Emax,8%
COc1cc(NC(C)=O)c(Cl)cc1C(=O)Nc1nccs1,HTR2C,"ligand displacement, radioligand",,10 µM,inhibition,48.8%
O=C(NCCCNc1nc(Nc2cccc(NC(=O)N3CCCC3)c2)ncc1Br)C1CCC1,BMP2K,"enzyme activity, inhibitor, radiometric",,1 µM,remaining activity,-1%
O=C(Nc1ccc(C=NNS(=O)(=O)c2ccc3ccccc3c2)cc1)c1ccc([N+](=O)[O-])cc1,murC,"enzyme activity, inhibitor, absorbance",,50 µM,remaining activity,71%
